According to ChEMBL document CHEMBL4270573, “Novel nicotinoyl pyrazoline derivates bearing N-methyl indole moiety as antitumor agents: Design, synthesis and evaluation” (Eur J Med Chem, 2018):
Active and inactive are the calls of the source. The calls are words filed in the database; no cut-off is given here.

Key:
HepG2 [1] = test: Growth inhibition of human HepG2 cells after 48 hrs by MTT assay; assay type: functional; details: HepG2, 48 h
How it was run: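 Proliferation read-out; GI50 taken as the concentration giving 50% reduction of cancer cell proliferation.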

HeLa [2] = test: Cell cycle arrest in human HeLa cells assessed as accumulation at S phase at 0.020 uM after 24 hrs by propidium iodide staining based flow cytometric analysis (reference value: 17.46%); assay type: functional
How it was run: (§1)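 HepG2 and HeLa cells were exposed to 0, 0.020, 0.040, 0.060, 0.080 or 0.10 µM for 6, 12 or 24 h. DNA content was stained with propidium iodide and analysed by flow cytometry to give the percentage of cells in G0/G1, S and G2/M phases; sub-G1 cells were also recorded.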

HeLa [3] = test: Cell cycle arrest in human HeLa cells assessed as accumulation at S phase at 0.040 uM after 24 hrs by propidium iodide staining based flow cytometric analysis (reference value: 17.46%); assay type: functional; how it was run: as §1
HeLa [4] = test: Cell cycle arrest in human HeLa cells assessed as accumulation at G2/M phase at 0.040 uM after 24 hrs by propidium iodide staining based flow cytometric analysis (reference value: 17.72%); assay type: functional; how it was run: as §1
HeLa [5] = test: Cell cycle arrest in human HeLa cells assessed as accumulation at G0/G1 phase at 0.060 uM after 24 hrs by propidium iodide staining based flow cytometric analysis (reference value: 66.26%); assay type: functional; how it was run: as §1
HeLa [6] = test: Cell cycle arrest in human HeLa cells assessed as accumulation at S phase at 0.10 uM after 24 hrs by propidium iodide staining based flow cytometric analysis (reference value: 17.46%); assay type: functional; how it was run: as §1
HepG2 [7] = test: Cell cycle arrest in human HepG2 cells assessed as accumulation at G0/G1 phase at 0.020 uM after 24 hrs by propidium iodide staining based flow cytometric analysis (reference value: 55.63%); assay type: functional; how it was run: as §1
HeLa [8] = test: Induction of apoptosis in human HeLa cells assessed as early apoptotic cells at 0.020 uM after 24 hrs by Annexin V-FITC/propidium iodide staining based flow cytometric analysis (reference value: 6.17%); assay type: functional
How it was run: (§2)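 HepG2 and HeLa cells were exposed to 0, 0.02, 0.040, 0.060, 0.080 and 0.10 µM for 6, 12 and 24 h. Cells were double-stained with Annexin V-FITC/PI and read by flow cytometry. Apoptotic rate was the percentage of FITC-positive cells, counting early plus late apoptotic.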

HeLa [9] = test: Induction of apoptosis in human HeLa cells assessed as necrotic cells at 0.020 uM after 24 hrs by Annexin V-FITC/propidium iodide staining based flow cytometric analysis (reference value: 0.242%); assay type: functional; how it was run: as §2
HeLa [10] = test: Induction of apoptosis in human HeLa cells assessed as early apoptotic cells at 0.040 uM after 24 hrs by Annexin V-FITC/propidium iodide staining based flow cytometric analysis (reference value: 6.17%); assay type: functional; how it was run: as §2
HeLa [11] = test: Induction of apoptosis in human HeLa cells assessed as late apoptotic cells at 0.040 uM after 24 hrs by Annexin V-FITC/propidium iodide staining based flow cytometric analysis (reference value: 4.98%); assay type: functional; how it was run: as §2
HeLa [12] = test: Induction of apoptosis in human HeLa cells assessed as early apoptotic cells at 0.060 uM after 24 hrs by Annexin V-FITC/propidium iodide staining based flow cytometric analysis (reference value: 6.17%); assay type: functional; how it was run: as §2
HeLa [13] = test: Induction of apoptosis in human HeLa cells assessed as necrotic cells at 0.060 uM after 24 hrs by Annexin V-FITC/propidium iodide staining based flow cytometric analysis (reference value: 0.242%); assay type: functional; how it was run: as §2
HeLa [14] = test: Induction of apoptosis in human HeLa cells assessed as early apoptotic cells at 0.080 uM after 24 hrs by Annexin V-FITC/propidium iodide staining based flow cytometric analysis (reference value: 6.17%); assay type: functional; how it was run: as §2
HeLa [15] = test: Induction of apoptosis in human HeLa cells assessed as necrotic cells at 0.080 uM after 24 hrs by Annexin V-FITC/propidium iodide staining based flow cytometric analysis (reference value: 0.242%); assay type: functional; how it was run: as §2
HepG2 [16] = test: Induction of apoptosis in human HepG2 cells assessed as necrotic cells at 0.040 uM after 24 hrs by Annexin V-FITC/propidium iodide staining based flow cytometric analysis (reference value: 0.270%); assay type: functional; how it was run: as §2
HepG2 [17] = test: Induction of apoptosis in human HepG2 cells assessed as late apoptotic cells at 0.080 uM after 24 hrs by Annexin V-FITC/propidium iodide staining based flow cytometric analysis (reference value: 2.93%); assay type: functional; how it was run: as §2
HepG2 [18] = test: Induction of apoptosis in human HepG2 cells assessed as viable cells at 0.080 uM after 24 hrs by Annexin V-FITC/propidium iodide staining based flow cytometric analysis (reference value: 94.5%); assay type: functional; details: HepG2, 24 h, read-out: Activity; how it was run: as §2
HepG2 [19] = test: Induction of apoptosis in human HepG2 cells assessed as late apoptotic cells at 0.10 uM after 24 hrs by Annexin V-FITC/propidium iodide staining based flow cytometric analysis (reference value: 2.93%); assay type: functional; how it was run: as §2
Mus musculus [20] = test: Toxicity in nude mouse xenografted with human HeLa cells assessed as change in mouse liver weight at 10 to 20 mg/kg, ip after 14 days; assay type: organism-based; details: in vivo, 336 h
[21] = Selectivity index, ratio of CC50 for HEK293T cells to GI50 for human MCF7 cells; assay type: toxicity; details: HEK293T cells and MCF7 cells, read-out: Selectivity Index
How it was run: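 Ratio CC50/GI50: CC50 is the concentration reducing non-tumour 293T cell proliferation by 50%; GI50 is the concentration reducing cancer cell proliferation by 50%.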

HeLa [22] = test: Antitumor activity against human HeLa cells xenografted in nude mouse assessed as necrosis of tumor cells at 10 to 20 mg/kg, ip after 14 days by hematoxylin and eosin staining based microscopic analysis; assay type: functional, organism-based
How it was run: (§3)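 Excised tumours and heart, liver, kidney and spleen were H&E-stained and examined microscopically. Tumour scoring covered cell arrangement and necrosis. Organ scoring covered inflammatory infiltration, edema, necrosis and cell morphology.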

HeLa [23] = test: Antitumor activity against human HeLa cells xenografted in nude mouse assessed as loose and irregular arrangement of tumor cells at 10 to 20 mg/kg, ip after 14 days by hematoxylin and eosin staining based microscopic analysis; assay type: functional, organism-based; how it was run: as §3
Mus musculus [24] = test: Nephrotoxicity in nude mouse xenografted with human HeLa cells assessed as necrosis in kidney at 10 to 20 mg/kg, ip after 14 days by hematoxylin and eosin staining based microscopic analysis; assay type: toxicity, organism-based; details: in vivo, 336 h
Mus musculus [25] = test: Hepatotoxicity in nude mouse xenografted with human HeLa cells assessed as morphological changes in liver cells at 10 to 20 mg/kg, ip after 14 days by hematoxylin and eosin staining based microscopic analysis; assay type: toxicity, organism-based; details: in vivo, 336 h
How it was run: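 HeLa xenograft nude mice with tumours near 100 mm³, randomised to four groups of 28 mice in total. Dosing was intraperitoneal: vehicle, CA-4 10 mg/kg, or test compound at 10 or 20 mg/kg, continued for 14 days. Heart, liver, kidney and spleen were then H&E-stained and examined for inflammatory infiltration, edema, necrosis and cell morphology.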

Mus musculus [26] = test: Cardiotoxicity in nude mouse xenografted with human HeLa cells assessed as morphological changes in heart cells at 10 to 20 mg/kg, ip after 14 days by hematoxylin and eosin staining based microscopic analysis; assay type: toxicity, organism-based; details: in vivo, 336 h; how it was run: as §3
Mus musculus [27] = test: Toxicity in nude mouse xenografted with human HeLa cells assessed as morphological changes in spleen cells at 10 to 20 mg/kg, ip after 14 days by hematoxylin and eosin staining based microscopic analysis; assay type: organism-based; details: in vivo, 336 h

For COc1cccc(C2=NN(C(=O)c3ccc(C)nc3)C(c3cn(C)c4ccc(OC)cc34)C2)c1 (configuration not stated), the GI50 (HepG2 [1]) was 29 nM, the Activity (HeLa [2]) was 9.62% and the Activity (HeLa [3]) was 7.43%. It also gave an Activity (HeLa [4]) of 27.81%, an Activity (HeLa [5]) of 8.57% and an Activity (HeLa [6]) of 17.88%. The Activity (HepG2 [7]) was 41.26%, the Activity (HeLa [8]) was 3.24% and the Activity (HeLa [9]) was 0.12%. It also gave an Activity (HeLa [10]) of 11%, an Activity (HeLa [11]) of 3.95% and an Activity (HeLa [12]) of 26.1%. It also gave an Activity (HeLa [13]) of 0.484%, an Activity (HeLa [14]) of 30.2% and an Activity (HeLa [15]) of 1.02%. For the same compound, the Activity (HepG2 [16]) was 2.2%, the Activity (HepG2 [17]) was 6.01% and the viability at 0.08 µM (HepG2 [18]) was 81.4%. For the same compound, the Activity (HepG2 [19]) was 8.33%, the Activity (Mus musculus [20]) was “Non-Toxic” and the selectivity ratio [21] was 3 to 10. The Activity (HeLa [22]) was “Active”, the Activity (HeLa [23]) was “Active” and the Activity (Mus musculus [24]) was “Non-Toxic”. For the same compound, the Activity (Mus musculus [25]) was “Non-Toxic”, the Activity (Mus musculus [26]) was “Non-Toxic” and the Activity (Mus musculus [27]) was “Non-Toxic”.
